Usually inhibition stands for how much of the control response was suppressed. For orientation: MIC90 means the lowest concentration that inhibits either 90% of growth or 90% of the strains tested, depending on the study. Read a high MIC90 as lower susceptibility. As usually defined, the MIC is the lowest concentration that inhibits growth of the organism. Lower therefore signals a more susceptible organism. Usually MIC99 stands for an inhibitory concentration at the 99% level, which refers to growth in some studies and to a panel of isolates in others. A lower MIC99 goes with higher susceptibility.

SMILES strings stand for the structures. ≈ marks a conversion by molar mass, not a printed value. Calls of active or inactive are those of the source. The rule behind the calls is not given here.

In one series the test system is Peritoneal macrophage. Description: Cytotoxicity against Balb/c mouse peritoneal macrophages assessed as reduction in cell viability after 48 hrs by MTT assay. In kind it is cell-based. An outline of the steps: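 Murine peritoneal macrophages, 1 × 10^6 cells/well, exposed to compound at 0.1 to 250 µg/ml in RPMI-1640 with 10% FBS for 48h. MTT (5 mg/ml) added for 3 h at 37°C, formazan dissolved in 0.04M HCl in isopropanol for 15 min at room temperature, absorbance read at 570 nm. IC50 (50% loss of viability) taken from a dose–response curve of percentage activity versus log10 concentration.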
(Tetrazolium assays rely on reduction of a dye to a coloured formazan, in cell work by metabolically active cells.)

The test system of series [1] is Mycolicibacterium smegmatis. Description: Inhibition of epoxy-mycolic acid biosynthesis in Mycobacterium smegmatis MC2 155 assessed as reduction in [1-14C]acetate incorporation at 5 times antibacterial MIC preincubated for 90 mins followed by [1-14C]acetate addition measured after 1 hr by liquid scintillation counting based TLC method. Format: functional. The note with it: str. MC2 155.

For a further series, the system named is HepG2. Kind of series: Cytotoxicity against human HepG2 cells assessed as reduction in cell viability after 72 hrs by MTT assay. Format: cell-based. The note with it: hepg2, 72 h. The procedure, abridged: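 HepG2 cells grown in Eagle's MEM with 10% FBS at 37 °C and 5% CO2. Cells were scraped, resuspended at ~1 × 10^6 cells/mL, plated and left 24 h, then exposed to compound at 400 to 0.2 µg/mL for 72 h. Viability read by MTT assay. IC50 (50% loss of viability) taken from a dose–response curve versus log10 concentration.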

Series [2] has as its system Mycolicibacterium smegmatis. Kind of series: Inhibition of fattyacid biosynthesis in Mycobacterium smegmatis MC2 155 assessed as reduction in [1-14C]acetate incorporation at 5 times antibacterial MIC preincubated for 90 mins followed by [1-14C]acetate addition measured after 1 hr by liquid scintillation counting based TLC method. Format: functional. The note with it: str. MC2 155.

The test system of series [3] is Mycobacterium tuberculosis. Description: Antimycobacterial activity against Mycobacterium tuberculosis H37Rv ATCC 27294 after 7 days by microplate alamar blue assay. In kind it is functional. The note with it: H37Rv ATCC 27294, 168 h. An outline of the steps: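 MABA run in 7H12 medium in 96-well plates for 7 days at 37 °C. Alamar Blue and Tween 80 were then added for a further 24 h. Fluorescence was read at 530/590 nm. MIC was the lowest concentration giving a 90% fluorescence (or luminescence) reduction versus controls. Luciferase reporter strains or intracellular ATP were used for compounds with background fluorescence. Isoniazid and rifampin were run as controls.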
In general terms: Alamar Blue is a resazurin reagent that responds to reducing activity.

The test system of series [4] is Mycolicibacterium smegmatis. Description: Antimycobacterial activity against Mycobacterium smegmatis MC2 155 after 48 hrs by serial dilution method. Format: functional. The conditions noted are these: str. MC2 155, 48 h. An outline of the steps: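 M. smegmatis grown in Middlebrook 7H9 with 10% albumin–dextrose complex and 0.03% Tween80 at 37 °C. Twofold serial dilutions of compound were combined with mid-log culture diluted to OD570 0.01, giving a final range of […] in 7H9 broth. Incubated in ambient air at 37 °C for 48 h. MIC taken as the lowest concentration preventing visible growth.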

Series [5] has as its system Mycolicibacterium smegmatis. Description: Antimycobacterial activity against Mycobacterium smegmatis MC2 155 infected in Balb/c mouse peritoneal macrophages assessed as downregulation of IL-10 mRNA expression at 5 ug/ml after 6 hrs RT-PCR method. In kind it is functional. The conditions noted are these: str. MC2 155. The procedure, abridged: (§1)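 BALB/c peritoneal macrophages were cultured 48 h in RPMI-1640 with 10% FBS. Cells at 2 × 10⁶/ml were infected with mid-log, PBS-washed mc²155 at a macrophage:bacteria ratio of 1:10 for 6 h, then washed three times. Compound was added at 5 µg/mL for another 6 h. Total RNA was taken up in Trizol, 1 µg was used for cDNA, and PCR ran 40 cycles (94 °C 45 s, 60 °C 1 min, 72 °C 1 min).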

Series [6] deals with Mycolicibacterium smegmatis. Kind of series: Antimycobacterial activity against Mycobacterium smegmatis MC2 155 infected in Balb/c mouse peritoneal macrophages assessed as increase in iNOS2 mRNA expression at 5 ug/ml after 6 hrs RT-PCR method. In kind it is functional. The conditions noted are these: str. MC2 155. An outline of the steps: as §1
The test system of series [7] is Mycolicibacterium smegmatis. Kind of series: Inhibition of alpha'-mycolic acid biosynthesis in Mycobacterium smegmatis MC2 155 assessed as reduction in [1-14C]acetate incorporation at 5 times antibacterial MIC preincubated for 90 mins followed by [1-14C]acetate addition measured after 1 hr by liquid scintillation counting based TLC method. In kind it is functional. The conditions noted are these: str. MC2 155.

For series [8], the system named is Mycolicibacterium smegmatis. Description: Inhibition of alpha-mycolic acid biosynthesis in Mycobacterium smegmatis MC2 155 assessed as reduction in [1-14C]acetate incorporation at 5 times antibacterial MIC preincubated for 90 mins followed by [1-14C]acetate addition measured after 1 hr by liquid scintillation counting based TLC method. Format: functional. The note with it: str. MC2 155.

Series [9] concerns Mycolicibacterium smegmatis. Description: Antimycobacterial activity against Mycobacterium smegmatis MC2 155 infected in Balb/c mouse peritoneal macrophages assessed as upregulation of IL-12 mRNA expression at 5 ug/ml after 6 hrs RT-PCR method. Format: functional. The note with it: str. MC2 155. The procedure, abridged: as §1
For series [10], the system named is Mycolicibacterium smegmatis. Description: Antimycobacterial activity against Mycobacterium smegmatis MC2 155 infected in Balb/c mouse peritoneal macrophages assessed as upregulation of IFN-gamma mRNA expression at 5 ug/ml after 6 hrs RT-PCR method. Format: functional. The note with it: str. MC2 155. The procedure, abridged: as §1
Series [11] has as its system Mycobacterium tuberculosis. Description: Antimycobacterial activity against Mycobacterium tuberculosis H37Rv ATCC 27294 at 50 ug/ml after 7 days by microplate alamar blue assay relative to control. The note with it: H37Rv ATCC 27294, 168 h. In kind it is functional.
Series [12] concerns Mycobacterium tuberculosis. Kind of series: Antimycobacterial activity against Mycobacterium tuberculosis MC2 6030 after 2 to 3 weeks by agar plate method. In kind it is functional. The procedure, abridged:
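Strain mc²6030 is a pantothenate auxotroph lacking RD1, grown at 37 °C in Sauton's medium plus 20 μg/ml pantothenic acid. Serial 10-fold dilutions of actively growing culture were plated on 7H10/OADC agar with 20 μg/ml pantothenic acid and increasing compound concentrations, from 10 mg/ml DMSO stocks. Plates were held 2–3 weeks at 37 °C. MIC was the concentration inhibiting 99% of growth; isoniazid served as control.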

With `CC(C)=CCOc1cccc(NC(=O)Nc2cccc(C(F)(F)F)c2)c1`, the Activity in the series on Peritoneal macrophage amounted to 116.7 µg/mL; with HepG2 it was 135.6 µg/mL. Besides, in [1], the inhibition result was “Active”. In addition, the inhibition result in [2] was “inactive”. For the same molecule, the MIC90 in series [3] was determined as 40.2 µg/mL (≈ 110 µM). In addition, the MIC in series [4] was found to be 3.12 µg/mL (≈ 8.56 µM).

`CC(C)=CCOc1cccc(NC(=O)Nc2cccc(C#N)c2)c1`: the Activity in the series with Peritoneal macrophage turned out to be 159.4 µg/mL; with HepG2, 172.6 µg/mL. Moreover, in [1], the inhibition result is “Active”. Moreover, the result in series [5], in [6], in [9] and in [10] was Active. Moreover, the inhibition result in series [2], in series [7] and in series [8] was “inactive” throughout. The molecule also showed an MIC90 in series [3] of 9.2 µg/mL (≈ 28.6 µM). In series [4], this molecule displayed an MIC of 25 µg/mL (≈ 77.8 µM).

For `CC(C)=CCOc1cccc(NC(=O)Nc2cccc(F)c2)c1`, the figures for the Activity with Peritoneal macrophage and in the series on HepG2 were 83.7 µg/mL and 94 µg/mL, respectively. Moreover, in [1], the inhibition entry was “Active”. For the same molecule, the inhibition at 50 µg/mL in series [11] was determined as 89%. Besides, the inhibition result in [2] was “inactive”. Also, in series [3], the MIC90 is more than 50 µg/mL. Besides, the MIC in series [4] is 25 µg/mL (≈ 79.5 µM).

Consider `CC(C)=CCOc1cccc(NC(=O)Nc2cccc(C(=O)O)c2)c1`, for which the values for the Activity in the series on Peritoneal macrophage and with HepG2 were 120.4 µg/mL and 132.6 µg/mL, respectively. The inhibition entry in series [1] was “Active”. The inhibition result in series [2], in series [7] and in series [8] was “inactive” each time. The molecule further yielded an MIC90 in series [3] of 16.5 µg/mL (≈ 48.5 µM). For the same molecule, the MIC in [4] is 12.5 µg/mL (≈ 36.7 µM).

`CC(C)=CCOc1cccc(NC(=O)Nc2ccccc2C)c1`: the results for the Activity in the series with Peritoneal macrophage and with HepG2 were 140.5 µg/mL and 163.4 µg/mL, respectively. Besides, the inhibition result in series [1] is “Active”. The result in series [5], in series [6], in [9] and in series [10] was Active. The inhibition result in series [2], in series [7] and in series [8] was “inactive” in each case. Also, the MIC90 in [3] came out at 5.2 µg/mL (≈ 16.8 µM). In series [4], the MIC is 12.5 µg/mL (≈ 40.3 µM). This molecule had an MIC99 in series [12] of 1 µg/mL (≈ 3.22 µM).

As to `CCCCOc1ccc(NC(=O)Nc2ccccc2C)cc1`, the Activity in the series with Peritoneal macrophage came out at 125.7 µg/mL; in the series with HepG2, 130.5 µg/mL. In addition, the inhibition result in series [1] is “Active”. For the same molecule, the inhibition result in series [2], in [7] and in series [8] was “inactive” each time. This molecule had an MIC90 in series [3] of 7 µg/mL (≈ 23.5 µM). In [4], this molecule registered an MIC of 100 µg/mL (≈ 335 µM). The same molecule yielded an MIC99 in series [12] of 100 µg/mL (≈ 335 µM).

For the molecule `C=CCOc1cccc(NC(=O)Nc2ccccc2)c1`, the Activity in the series with Peritoneal macrophage was determined as 142.5 µg/mL; in the series with HepG2, 150.6 µg/mL. Besides, the inhibition at 50 µg/mL in [11] was 73%. This molecule also registered an MIC90 in [3] of more than 50 µg/mL. For the same molecule, the MIC in series [4] amounted to 100 µg/mL (≈ 373 µM). Also, the MIC99 in series [12] came out at 20 µg/mL (≈ 74.5 µM).

On to `CC(C)=CCOc1ccc(NC(=O)Nc2cccc(C#N)c2)cc1`, for which the Activity in the series on Peritoneal macrophage was 169.1 µg/mL; in the series on HepG2, 186.4 µg/mL. This molecule also registered an inhibition at 50 µg/mL in series [11] of 82%. In addition, the MIC90 in [3] is more than 500 µg/mL. Besides, 50 µg/mL (≈ 156 µM) was the least that counted as inhibitory in series [4] (MIC). This molecule displayed an MIC99 in [12] of 5 µg/mL (≈ 15.6 µM).

With `CC(C)=CCOc1cccc(NC(=O)Nc2cccc([N+](=O)[O-])c2)c1`, the Activity with Peritoneal macrophage amounted to 94.1 µg/mL; in the series on HepG2, 113.7 µg/mL. In addition, the inhibition result in series [1] is “Active”. The result in series [5] and in [6] was Active. For the same molecule, the inhibition entry in series [2], in series [7] and in [8] was “inactive” in each case. Moreover, the MIC90 in [3] turned out to be 6 µg/mL (≈ 17.6 µM). In series [4], this molecule gave an MIC of 3.21 µg/mL (≈ 9.4 µM). The MIC99 in series [12] came out at 2 µg/mL (≈ 5.86 µM). In addition, the result in series [9] and in [10] was inactive.

Turning to `CC(C)=CCOc1cccc(NC(=O)Nc2ccccc2)c1`, the Activity in the series with Peritoneal macrophage stood at 141.8 µg/mL; in the series with HepG2 it was 168.2 µg/mL. The molecule also returned an inhibition at 50 µg/mL in series [11] of 79%. Further, the MIC90 in [3] was more than 50 µg/mL. In series [4], this molecule displayed an MIC of more than 200 µg/mL. In series [12], the MIC99 was found to be 30 µg/mL (≈ 101 µM).

Turning to `CC(C)=CCOc1ccc(NC(=O)Nc2ccccc2)cc1`, the Activity in the series with Peritoneal macrophage was determined as 109.5 µg/mL; in the series with HepG2, 124.7 µg/mL. For the same molecule, the inhibition result in [1], in [2], in series [7] and in [8] was “inactive” throughout. In series [3], the MIC90 worked out at 43.1 µg/mL (≈ 145 µM). Further, in [4], 25 µg/mL (≈ 84.4 µM) was the least that counted as inhibitory (MIC). The molecule also registered an MIC99 in series [12] of 30 µg/mL (≈ 101 µM).

For the origin of these results see ChEMBL document CHEMBL4041500, “Attenuation of Mycobacterium species through direct and macrophage mediated pathway by unsymmetrical diaryl urea” (Eur J Med Chem, 2017).
